For one molecule, Activity and inhibition results are on record in ChEMBL document CHEMBL2417467, “Antiproliferative cardiac glycosides from the latex of Antiaris toxicaria” (J Nat Prod, 2013).

Experiment [1] has as its system NIH-H460. As to the kind of experiment: Induction of Nur77 protein expression in human NIH-H460 cells at […] by Western blotting analysis. The experiment is classed as functional, cell-based. In a few lines:
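NIH-H460 cells were treated with vehicle or compound, either at 2.5–40 nM for 3 h or at 20 nM over a time course. Equal amounts of lysate were run on 8% SDS-PAGE and blotted to PVDF. Membranes were blocked in 5% milk/TBST and probed overnight at 4 °C with anti-Nur77 (1:1000). Bands were detected by ECL, with β-actin reprobe as loading control.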
On the technique in general: A western blot detects proteins with antibodies after separation by electrophoresis.

In experiment [2] the test system is NIH-H460. As to the kind of experiment: Induction of apoptosis in human NIH-H460 cells assessed as localization of Nur77 in nucleus at 20 nM after 3 hrs by immunofluorescence microscopic analysis. The experiment is classed as functional, cell-based. In a few lines: (§1)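 NIH-H460 cells on slides were treated with 20 nM for 3 h, then given MitoTracker Red (25 nM) for 15 min. Cells were permeabilised with 0.01% digitonin in PBS for 30 min and blocked with 1% BSA for 30 min. Anti-Nur77 (1:200) was applied for 3 h at RT, then FITC/Cy3 anti-rabbit IgG for 1 h. DAPI marked nuclei, and images were taken by confocal microscopy.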

For experiment [3], the system named is NIH-H460. Put plainly: Induction of apoptosis in human NIH-H460 cells assessed as localization of Nur77 in cytoplasm at 20 nM after 3 hrs by immunofluorescence microscopic analysis. The experiment is classed as functional, cell-based. In a few lines:
as §1

Experiment [4] has as its system NIH-H460. As to the kind of experiment: Induction of apoptosis in human NIH-H460 cells assessed as caspase-3 activation at 20 nM after 24 hrs by Western blotting analysis. The experiment is classed as functional, cell-based.
Experiment [5] can be described thus: Cytotoxicity against human NIH-H460 cells assessed as cell viability at 50 nM after 48 hrs by MTT assay relative to control. It is filed as functional. As to conditions: NIH-H460, 48 h. In a few lines: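 NIH-H460 cells (RPMI 1640, 10% FBS, 1% L-glutamine, penicillin/streptomycin) were seeded at 1 × 10^4 cells/well and exposed to 50 nM for 48 h. MTT was then added at 0.5 mg/mL final in medium for 2 h in the dark at 37 °C. Formazan was dissolved in DMSO for 15 min at RT and read at 570 nm. Output was inhibitory rate (%).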
Background: Tetrazolium assays rely on reduction of a dye to a coloured formazan, in cell work by metabolically active cells.

For experiment [6], the system named is NIH-H460. As to the kind of experiment: Induction of apoptosis in human NIH-H460 cells assessed as localization of Nur77 in mitochondria at 20 nM after 3 hrs by immunofluorescence microscopic analysis. It is filed as functional, cell-based. In a few lines:
as §1

Experiment [7] deals with NIH-H460. As to the kind of experiment: Induction of apoptosis in human NIH-H460 cells assessed as increase in PARP cleavage at 20 nM after 24 hrs by Western blotting analysis. It is filed as functional, cell-based. In a few lines:
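Western blot of NIH-H460 lysates (8% SDS-PAGE, PVDF) probed overnight at 4 °C with anti-PARP (1:1000) to detect cleavage. Detection was by ECL, with β-actin reprobe as loading control. Cleavage was examined at 24 h post-treatment.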

Experiment [8] in a line: Induction of apoptosis in human NIH-H460 cells at 20 nM after 36 hrs by microscopic analysis relative to control. The experiment is classed as functional. In a few lines:
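NIH-H460 cells were exposed to vehicle or 20 nM in serum-free medium for up to 36 h. Detached and attached cells were pooled and stained with 50 μg/mL DAPI plus 100 μg/mL RNase A at 37 °C for 20 min. Apoptotic cells were scored by cytoplasmic shrinkage, membrane blebbing and nuclear condensation/fragmentation, and reported as % apoptotic cells.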

As a reminder, the inhibition is the share of the control response that was lost under treatment.

Active and inactive are the calls of the source. The rule behind the calls is not given here.

Take `C[C@H]1O[C@@H](O[C@H]2CC[C@]3(C=O)[C@H]4C[C@@H](O)[C@]5(C)[C@@H](C6=CC(=O)OC6)CC[C@]5(O)[C@@H]4CC[C@]3(O)C2)[C@H](O)[C@H](O)[C@@H]1O`: the outcome in experiment [1], in experiment [2], in experiment [3], in experiment [4], in experiment [6] and in experiment [7] was Active. Further, the inhibition at 0.05 µM in experiment [5] came to 78.9%. The molecule also yielded an Activity in experiment [8] of 22.3%.
